Sampled rows, rich in hits. Any-hit rate of the full collection: about 1.9%.
CHRM4 antagonist: CHRM4 antagonism in calcium assay. CHO-hM4 cells, ACh EC80, Fluo-8 calcium fluorescence. P08173. 360,000 compounds, 0.73% hits. inhibition, % at 3 µM;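 active = inhibition above its plate's cutoff, the mean inhibition of sample wells plus 3 SD, cut at about 27% in these data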
M5 antag: CHRM5 antagonism in calcium assay. 360,000 compounds, 0.59% hits. CHO-hM5 cells, Fluo-8 calcium fluorescence, ACh EC80. inhibition, % at 3 µM;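 active = inhibition above a per-plate cutoff, the mean of that plate's test compounds plus 3 SD, cut at about 27% in these data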
Target sequence (P08912 whole entry, looked up): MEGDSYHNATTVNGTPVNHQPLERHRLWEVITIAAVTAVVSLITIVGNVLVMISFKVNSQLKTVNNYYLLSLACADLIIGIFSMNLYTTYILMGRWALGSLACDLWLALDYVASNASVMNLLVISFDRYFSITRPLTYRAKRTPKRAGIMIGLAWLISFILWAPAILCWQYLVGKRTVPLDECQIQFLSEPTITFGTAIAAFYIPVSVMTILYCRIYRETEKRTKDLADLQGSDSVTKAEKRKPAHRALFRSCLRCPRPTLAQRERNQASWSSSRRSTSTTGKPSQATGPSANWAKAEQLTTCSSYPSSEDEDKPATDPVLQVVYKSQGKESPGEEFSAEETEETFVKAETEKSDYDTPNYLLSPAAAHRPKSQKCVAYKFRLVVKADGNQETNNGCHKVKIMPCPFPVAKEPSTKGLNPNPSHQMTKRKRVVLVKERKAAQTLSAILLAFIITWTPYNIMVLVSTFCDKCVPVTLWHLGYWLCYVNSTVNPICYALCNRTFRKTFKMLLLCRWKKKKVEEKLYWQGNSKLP
M5 ag: agonists of human muscarinic M5 receptor (CHRM5) | CHO-K1 hM5 cells, Fluo-8 calcium fluorescence; 0% DMSO wells, 100% maximal acetylcholine response | activation, % at 3 µM | 360,000 compounds, 0.19% hits;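 active = activation above the run's mean over test compounds plus 3 SD, cut at about 23% in these data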;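 note: signal is peak over basal fluorescence ratio across the kinetic read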
CHRM5 PAM: CHRM5 positive allosteric modulation | AID 624038 | CHO-K1 hM5, Fluo-8 calcium, ACh EC20 PAM; 0% = ACh EC20, 100% = ACh EC100 | activation, % at 3 µM | P08912 | 360,000 compounds, 0.3% hits;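 active = activation above the run cutoff, the mean activation of all test compounds plus 3 SD, cut at about 18% in these data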
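Test system: CHO-K1 hM5 cells / Doses: single-point, 3 µM nominal / Times: Post-acetylcholine fluorescence recording 140 s / Technique: Fluo-8 calcium fluorescence / Measure: Max/basal fluorescence ratio as % of EC20–EC100 ACh window / Benchmarks: low control EC20 acetylcholine (0%), high control EC100 acetylcholine (100%) / Replicates: one well per compound, no replicates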
CHRM4 PAM: positive allosteric modulators of human muscarinic M4 receptor. P08173. CHO-K1 hM4/Gqi5, Fluo-8 calcium fluorescence, ACh EC20; 0% = ACh EC20, 100% = maximal ACh. activation, % at 3 µM. 360,000 compounds, 0.4% hits;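 active = activation above its plate's cutoff, the mean activation of sample wells plus 3 SD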
M4 ag: CHRM4 agonism in calcium assay | P08173 | CHO-K1 hM4/Gqi5, Fluo-8 calcium fluorescence; vehicle 0%, full acetylcholine response 100% | activation, % at 3 µM | AID 624127 | 360,000 compounds, 0.14% hits;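 active = activation above the run mean over all test wells plus 3 SD, cut at about 32% in these data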;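 note: peak over basal fluorescence ratio per well then scaled between controls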
Numbers stand for hits; n = inactive.

SMILES	CHRM4 antagonist	M5 antag	M5 ag	CHRM5 PAM	CHRM4 PAM	M4 ag
OCCN1CCN(CCCN2c3ccccc3Sc3ccc(Cl)cc32)CC1	97.7	34.0	n	n	n	n
CC(=O)NCCNC(=O)Cn1nnc(-c2ccccc2)c1COc1ccc2ccccc2c1	n	n	n	n	n	n
Cc1nc2c(OCc3ccc(OC(F)F)cc3)cccn2c1N(C)C(=O)CCC1CCCC1	n	n	n	n	n	n
CN1C(=O)c2cccc3c(Cl)ccc(c23)C1=O	n	n	n	n	n	n
Cc1cccc2sc(NC(=O)C3CCN(S(=O)(=O)c4cc([N+](=O)[O-])ccc4Cl)CC3)nc12	29	n	n	n	n	n
COCCn1c(SCC(=O)NCc2ccccc2)nnc1-c1ccco1	n	n	n	n	18	n
CCOC(=O)C1CCCN(C(=O)Cn2nc(C)c3c(C)n(-c4ccccc4)nc3c2=O)C1 (stereo not given)	n	n	n	n	17	n
C[C@H](OC(=O)c1[nH]cnc1C(=O)N1CCN(C(=O)OC(C)(C)C)CC1)c1ccccc1	n	n	n	n	n	n
Cc1ccc(NC(=O)COC(=O)Cn2ccc(C(F)(F)F)n2)cc1Cl	n	n	n	n	22	n
CCC1(c2ccc(F)cc2)NC(=O)N(CC(=O)N2c3ccccc3CC2C)C1=O (stereo not given)	n	n	29	n	n	n
Cc1cccc(OC(=O)n2c(=S)oc3cc(Cl)ccc32)c1	n	n	n	n	30	n
O=C(CN1CCN(C(=O)CNC(=O)c2ccc3c(c2)OCO3)CC1)Nc1ccccc1Cl	n	n	n	n	n	n
CC(=O)Nc1ccc(Nc2ncnc3c2cnn3-c2cccc(C)c2)cc1	n	n	n	n	n	n
CCCC(=O)Nc1ccc2c(c1)C(=O)N(C)C[C@@H](OC)[C@H](C)CN(Cc1ccc(-c3ccccn3)cc1)[C@@H](C)CO2	n	n	n	n	n	n
Cc1cc(-c2cc(-c3ccccc3)on2)nc(NCC2CC2)n1	n	n	n	n	29	n
O=C(NC1CCCCC1)C1c2ccccc2OCC(=O)N1Cc1ccc2c(c1)OCO2 (stereo not given)	n	n	n	n	n	n
Nc1nc(N)c(N=O)c(Nc2ccc(Cl)c(Cl)c2)n1	n	n	51.6	n	n	n
COc1ccc(C(=O)c2[nH]c(N)c(C(=O)NCCc3c[nH]c4ccccc34)c2-c2ccc(C(F)(F)F)cc2)cc1	n	n	n	n	n	n
Cn1cnc(S(=O)(=O)Nc2ccc(C(F)(F)F)cc2)c1	n	n	n	n	n	n
Cc1ccc2c(c1)C(=O)C(=O)N2CCOc1ccccc1	n	n	24	n	n	n
Cc1cc(C)nc(NS(=O)(=O)c2ccc(NC(=O)C3CC3)cc2)n1	n	n	n	n	n	n
O=C(O)c1nc(-c2ccccc2)c(C(=O)NC2CC2)[nH]1	n	n	n	n	n	n
Cc1ccc(S(=O)(=O)NCCC(=O)N2CCC(C(N)=O)CC2)cc1C	n	n	n	n	26	n
CC1(C(=O)Nc2ccc(F)cc2F)CCN1C(=O)Cc1ccccc1 (stereo not given)	n	n	n	n	n	n
Fc1ccc(Nc2nc(NCc3cccs3)nc3ccsc23)cc1	n	n	n	n	n	n
CCOC(=O)N1CCN(C(=O)CCNS(=O)(=O)c2ccc(C)c(C)c2)CC1	n	n	n	n	n	n
COc1ccc(CNC(=O)c2cccc3c(-c4cccc(C(N)=O)c4)coc23)cc1OC	n	27	n	n	n	n
Cn1cc(Cl)c(C(=O)OCC(=O)Nc2ccccc2)n1	n	46.6	n	n	n	n
Cc1ccc(C)c(C(O)c2ncc(-c3cccc(C(F)(F)F)c3)[nH]2)c1 (stereo not given)	n	n	n	n	n	n
COC(=O)CS(=O)(=O)c1nnc([C@H](Cc2ccccc2)NC(=O)OC(C)(C)C)o1	77	n	n	n	n	n
